Experimental data: ChEMBL document CHEMBL1139333, “Search for new pharmacophores for antimalarial activity. Part I: synthesis and antimalarial activity of new 2-methyl-6-ureido-4-quinolinamides” (Bioorg Med Chem, 2009)
Converted amounts (≈) assume the structure as drawn.

Assays:
Enterococcus faecalis = test: Antibacterial activity against Streptococcus faecalis after 24 hrs by NCCLS method; format: functional
Method in brief: (§1)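 Bacteria grown on nutrient agar at 37 °C for 24 h, then suspended in normal saline with 0.05% Tween 20 at about […] cells/mL (0.5 McFarland). MIC by NCCLS broth microdilution in Mueller Hinton broth with twofold serial dilutions. Compounds were dissolved in DMSO at 1 mg/mL (stock). Growth, drug and blank controls were included.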

Klebsiella pneumoniae = test: Antibacterial activity against Klebsiella pneumoniae after 24 hrs by NCCLS method; format: functional; method in brief: as §1
Pseudomonas aeruginosa = test: Antibacterial activity against Pseudomonas aeruginosa after 24 hrs by NCCLS method; format: functional; method in brief: as §1
Staphylococcus aureus = test: Antibacterial activity against Staphylococcus aureus after 24 hrs by NCCLS method; format: functional; method in brief: as §1
[1] = Selectivity index, ratio of CC50 for african green monkey (Cercopithecus aethiops) Vero cells to IC50 for Plasmodium falciparum 3D7; format: functional
Plasmodium yoelii [2] = test: Antimalarial activity as parasitaemia after 28 days against chloroquine-resistant Plasmodium yoelii N67 infected Swiss mice (Mus musculus) at 50 mg/kg peroral dose over 4 days; format: functional; details: route oral
Method in brief: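 Swiss mice (25 g, either sex, n=5) infected on day 0 with 1 × 10⁶ P. yoelii N67 chloroquine-resistant parasitized cells. Test compounds were given orally as an aqueous suspension at 50 mg/kg from day 0 to 3; vehicle controls were run alongside. Parasitaemia was counted on tail-vein thin smears on days 4, 7, 14, 21 and 28, or until death.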

Plasmodium yoelii [3] = test: Antimalarial activity as parasitaemia after 28 days against chloroquine-resistant Plasmodium yoelii N67 infected Swiss mice (Mus musculus) at 50 mg/kg peroral dose over 7 days; format: functional; details: route oral
Escherichia coli = test: Antibacterial activity against Escherichia coli after 24 hrs by NCCLS method; format: functional; method in brief: as §1
Plasmodium falciparum [4] = test: Antimalarial effect as schizonticidal activity against chloroquine-sensitive Plasmodium falciparum 3D7 after 40 hrs; details: 3D7, 40 h
Plasmodium falciparum [5] = test: Antimalarial activity against chloroquine-sensitive Plasmodium falciparum 3D7 infected erythrocytes after 72 hrs by MSF assay; details: 3D7, 72 h
[6] = tested on: Plasmodium yoelii nigeriensis; test: Antimalarial activity at day 28 against Plasmodium yoelii nigeriensis MDR infected Swiss mice (Mus musculus) at 100 mg/kg peroral dose for 7 days; format: functional; details: route oral
[7] = tested on: Plasmodium yoelii nigeriensis; test: Antimalarial activity as parasitaemia against Plasmodium yoelii nigeriensis MDR infected Swiss mice (Mus musculus) at 100 mg/kg peroral dose over 4 days; details: route oral
Plasmodium yoelii [8] = test: Antimalarial activity as reduced parasitaemia after 28 days against chloroquine-resistant Plasmodium yoelii N67 infected Swiss mice (Mus musculus) at 50 mg/kg peroral dose over 7 days; format: functional; set-up: scale not given: the % may be the effect or the level left; details: route oral
[9] = tested on: Plasmodium yoelii nigeriensis; test: Antimalarial activity as reduced parasitaemia after 28 days against Plasmodium yoelii nigeriensis MDR infected Swiss mice (Mus musculus) at 100 mg/kg peroral dose over 4 days; format: functional; set-up: scale not given: the % may be the effect or the level left; details: route oral
Method in brief: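 Swiss mice of either sex (25 g) inoculated on day 0 with 1 × 10⁶ P. yoelii nigeriensis MDR parasitized cells. Groups of five mice received an aqueous suspension orally at 100 mg/kg from day 0 to day 3. Five vehicle-only mice served as controls. Parasitemia was read from tail-vein thin blood smears on days 4, 7, 14, 21 and 28, or until death.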

[10] = tested on: Plasmodium yoelii nigeriensis; test: Antimalarial activity day 28 against Plasmodium yoelii nigeriensis MDR infected Swiss mice (Mus musculus) as reduced parasitaemia at 100 mg/kg peroral dose for 7 days; format: functional; set-up: scale not given: the % may be the effect or the level left; details: route oral

| Compound | MIC (Enterococcus faecalis) | MIC (Klebsiella pneumoniae) | MIC (Pseudomonas aeruginosa) | MIC (Staphylococcus aureus) | Selectivity Index [1] | Activity (Plasmodium yoelii [2]) | Activity (Plasmodium yoelii [3]) | MIC (Escherichia coli) | MIC (Plasmodium falciparum [4]) | IC50 (Plasmodium falciparum [5]) | Activity [6] | Activity [7] | Activity (Plasmodium yoelii [8]) | Activity [9] | Activity [10] |
| --- | --- | --- | --- | --- | --- | --- | --- | --- | --- | --- | --- | --- | --- | --- | --- |
| GENTAMICIN | 3.12 µg/mL | 25 µg/mL | 6.25 µg/mL | 6.25 µg/mL |  |  |  |  |  |  |  |  |  |  |  |
| Cc1cc(NC(=O)CN2CCN(C)CC2)c2cc(NC(=O)Nc3ccc(Cl)c(C(F)(F)F)c3)ccc2n1 | 3.1 µg/mL (≈ 5.79 µM) | 1.56 µg/mL (≈ 2.92 µM) | 12.5 µg/mL (≈ 23.4 µM) | 6.25 µg/mL (≈ 11.7 µM) | 53.4 | 2.28% | 11% | 1.56 µg/mL (≈ 2.92 µM) | 0.5 µg/mL (≈ 0.935 µM) | 0.0182 µg/mL (≈ 0.034 µM) |  |  |  |  |  |
| CCN1CCN(CC(=O)Nc2cc(C)nc3ccc(NC(=O)Nc4cc(Cl)cc(Cl)c4)cc23)CC1 |  | 6.25 µg/mL (≈ 12.1 µM) |  | 3.12 µg/mL (≈ 6.05 µM) |  |  |  | 12.5 µg/mL (≈ 24.3 µM) | 0.5 µg/mL (≈ 0.97 µM) |  |  |  |  |  |  |
| CCN1CCN(CC(=O)Nc2cc(C)nc3ccc(NC(=O)Nc4ccc(Cl)c(Cl)c4)cc23)CC1 |  | 12.5 µg/mL (≈ 24.3 µM) |  | 6.25 µg/mL (≈ 12.1 µM) |  |  |  |  | 0.5 µg/mL (≈ 0.97 µM) |  |  |  |  |  |  |
| Cc1cc(NC(=O)CN2CCN(C)CC2)c2cc(NC(=O)Nc3ccc(C)c(Cl)c3)ccc2n1 |  | 12.5 µg/mL (≈ 26 µM) | > 50 µg/mL |  |  | 1.67% | 5.15% | 6.25 µg/mL (≈ 13 µM) | 0.25 µg/mL (≈ 0.52 µM) | 0.0033 µg/mL (≈ 0.00686 µM) |  |  |  |  |  |
| Cc1cc(NC(=O)CN2CCCCC2)c2cc(NC(=O)Nc3ccc(Cl)c(C(F)(F)F)c3)ccc2n1 |  |  |  |  | 76.5 |  |  |  | 0.25 µg/mL (≈ 0.481 µM) | 0.0358 µg/mL (≈ 0.0689 µM) | 13.83% | 0.27% |  |  |  |
| Cc1cc(NC(=O)c2ccccc2)c2cc(NC(=O)Nc3cc(Cl)cc(Cl)c3)ccc2n1 | 0.01 µg/mL (≈ 0.0215 µM) | 0.04 µg/mL (≈ 0.086 µM) | 12.5 µg/mL (≈ 26.9 µM) |  |  |  |  | 0.0025 µg/mL (≈ 0.00537 µM) | 2 µg/mL (≈ 4.3 µM) |  |  |  |  |  |  |
| Cc1cc(NC(=O)CN2CCN(C)CC2)c2cc(NC(=O)Nc3ccc(Cl)c(Cl)c3)ccc2n1 | 1.56 µg/mL (≈ 3.11 µM) |  | 6.25 µg/mL (≈ 12.5 µM) | 6.25 µg/mL (≈ 12.5 µM) |  | 2.55% | 1.5% | 1.56 µg/mL (≈ 3.11 µM) | 0.25 µg/mL (≈ 0.499 µM) | 0.0022 µg/mL (≈ 0.00439 µM) |  |  | 92.9% |  |  |
| Cc1cc(NC(=O)CN2CCN(C)CC2)c2cc(NC(=O)Nc3cc(Cl)cc(Cl)c3)ccc2n1 | 3.12 µg/mL (≈ 6.23 µM) |  |  |  | 4404.8 | 4.78% | 15.5% | 1.56 µg/mL (≈ 3.11 µM) | 0.25 µg/mL (≈ 0.499 µM) | 0.0004 µg/mL (≈ 0.000798 µM) |  |  |  |  |  |
| Cc1cc(NC(=O)c2ccco2)c2cc(NC(=O)Nc3cccc(C#N)c3)ccc2n1 |  |  |  |  |  |  |  |  | 0.5 µg/mL (≈ 1.22 µM) | 0.0004 µg/mL (≈ 0.000972 µM) | 1.84% | 0% |  | 100% | 91.29% |
| Cc1cc(NC(=O)CN2CCN(C)CC2)c2cc(NC(=O)Nc3ccc(Br)cc3)ccc2n1 | 6.25 µg/mL (≈ 12.2 µM) | 6.25 µg/mL (≈ 12.2 µM) | 1.56 µg/mL (≈ 3.05 µM) |  |  |  |  | 6.25 µg/mL (≈ 12.2 µM) | 1 µg/mL (≈ 1.96 µM) |  |  |  |  |  |  |
| Cc1cc(NC(=O)CN2CCN(C)CC2)c2cc(NC(=O)Nc3cccc(Cl)c3)ccc2n1 |  |  |  |  | 549.7 |  |  |  | 0.25 µg/mL (≈ 0.535 µM) | 0.013 µg/mL (≈ 0.0278 µM) | 50% | 18.8% |  |  |  |
| Cc1cc(NC(=O)c2cccc(Cl)c2)c2cc(NC(=O)Nc3ccc(Cl)cc3)ccc2n1 | 12.5 µg/mL (≈ 26.9 µM) | 6.25 µg/mL (≈ 13.4 µM) | 1.56 µg/mL (≈ 3.35 µM) | 3.12 µg/mL (≈ 6.7 µM) |  |  |  | 12.5 µg/mL (≈ 26.9 µM) | 1 µg/mL (≈ 2.15 µM) | 0.0144 µg/mL (≈ 0.0309 µM) |  |  |  |  |  |
